The entries come from a sample that favours hits as a whole.
Lmaj promast: Leishmania major promastigote growth inhibition, primary screen. Leishmania major promastigotes, resazurin fluorescence viability. inhibition, % at 10 µM. 200,000 tested, 9% active; in the data active = inhibition above about 50%;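 note: promastigotes grown with compound for 44 hours at 28 °C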
NALP1 yeast inh: NALP1 inflammasome inhibitors in reconstituted yeast, colorimetric, S. cerevisiae, triplicate retest; S. cerevisiae NALP1/ASC/caspase-1 growth, X-gal OD620, 72 h; inhibition, % at 10 µM; 280,000 tested, 0.61% active; AID 2071, 2009; in the data active = inhibition mostly above about 24%, no sharp cut-off; inactive = mostly below about 32%
T cruzi repl: inhibitors of intracellular T. cruzi growth, primary screen, luminescence, NIH3T3 host cells; inhibition, % (no concentration beside the values); T. cruzi beta-gal in NIH3T3, 90 h; 300,000 tested, 1.4% active; AID 1885, 2009;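 active = mean inhibition across valid replicates above about 55%, limit read from the data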;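 note: signal also drops with host cell toxicity which is not excluded here; 0% = plate median of DMSO wells and 100% = zero luminescence signal; higher percent means less beta-gal luminescence so fewer parasites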
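Read-out: Parasite load inhibition, % | Test system: Mouse NIH/3T3 fibroblasts infected with β-gal-expressing T. cruzi Tulahuen C4 | Amount: 5,000 cells/well | Medium: DMEM, 2% fetal bovine serum | Signal: GalScreen β-gal luminescence, detergent lysis, 60 min | Timing: 3 h attach, ≥90 h co-culture | Also added: Tulahuen C4 trypomastigotes, 5000/well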
Calb FLC: C. albicans growth inhibition with fluconazole, primary screen, CaCi-2 strain, Alamar Blue fluorescence | growth inhibition, % (no concentration beside the values) | C. albicans CaCi-2 + fluconazole, 48 h | 300,000 tested, 0.57% active;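 active = growth inhibition above about 58% in most replicates, limit read from the data, passing the limit was not always enough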;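 note: all wells also contain fluconazole at 8 µg/ml as a sub-toxic cotreatment; 0% = median of DMSO wells and 100% = median of geldanamycin control wells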
NLRP3 yeast inh: NALP3 inflammasome inhibitors in reconstituted yeast, primary screen, luminescence, uHTS | AID 2825, 2010 | 330,000 tested, 0.39% active | inhibition, % at 10 µM | Yeast reconstituted NLRP3/ASC/caspase-1, beta-gal luminescence, 24 h;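 active = inhibition of 50% or more; inactive = inhibition below 50%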;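 note: plate controls were induced DMSO wells for no effect and uninduced yeast grown without galactose for full effect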
PolyA inh: polyadenylation inhibitors in yeast reporter cells, primary screen, luminescence, S. cerevisiae | S. cerevisiae SKY197-pL101 polyadenylation reporter, beta-gal luminescence; efflux-impaired pdr1/pdr3 knockout yeast; score 100 = 6 SD above DMSO | activity score, % at 12 µM | 300,000 tested, 0.02% active | AID 1875, 2009;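 active = lowest replicate activity score at least 50, where 100 means six control SD above control mean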;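 note: yeast exposed to compound for 9 h at 30 °C; higher score means more reporter readthrough which indicates perturbed polyadenylation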
Active calls of the source: *; ? = inconclusive; · = no result shown.

SMILES	Lmaj promast	NALP1 yeast inh	T cruzi repl	Calb FLC	NLRP3 yeast inh	PolyA inh
CC1=C(C(=O)OC2CCCCC2)C(c2ccco2)C2=C(CC(C)(C)CC2=O)N1 (configuration not stated)	59*	-5	12	-12	6	-11
CNc1ccc(OC)cc1-n1cnc(-c2ccc([N+](=O)[O-])cc2)c1	·	2	-2	101*	6	10
CCCCN(CC)CCNC(=O)c1cn(C)c(=O)c2c1c1ccccc1n2C	·	12	5	-5	10	-13
N#Cc1c(NCc2ccccc2)ccnc1Cl	·	·	-1	-5	0	3
CCOc1cc(CNCCSc2nnnn2C)cc(Br)c1OCc1ccccc1F	36	10	68*	?	27	-10
Cn1nnnc1SCCNCc1cccc2ccccc12	-3	20	70*	4	-8	15
O=C(Cc1ccc([N+](=O)[O-])cc1)Nc1cccc(C(=O)N2CCCC2)c1	·	·	·	·	18	·
CCOc1ccc2nc(SCC(=O)NNC(=O)c3ccco3)c(C)cc2c1	·	5	-2	-10	1	12
O=C(NCCCN1CCOCC1)c1ccc(CSCc2cccc(Cl)c2)o1	71*	9	11	-4	2	1
O=C(c1ccc(-c2ccccc2)cc1)N1CCN(c2ccccn2)CC1	-4	2	6	27	23	-34
O=C(c1n[nH]c2ccccc12)N1CCN(S(=O)(=O)c2ccc3ccccc3c2)CC1	55*	14	2	26	-2	-36
COCCn1c(Cc2ccccc2)nnc1SCc1ccc([N+](=O)[O-])cc1	51*	9	4	-5	-3	3
CCCCCOC(=O)Nc1nnc(CCCCC)s1	-4	-6	8	-31	38	-2
Cc1cc(C(F)F)n2nc(C(=O)Nc3sc4c(c3C#N)CCC4)nc2n1	-1	14	-8	52	-8	-2
Cc1ccc(SCCC(=O)OC(C(=O)NC(N)=O)C(C)C)cc1 (configuration not stated)	11	13	-21	32	5	-2
CCCCNCc1ccc(OCc2ccc(Cl)nc2)c(OC)c1	·	·	24	-23	22	-9
COc1ccc(-c2csc(NC(=O)c3ccc(OCC(=O)N4CCOCC4)c(OC)c3)n2)cc1	36	21	44	-2	4	-3
CCNC(=S)N(Cc1cccs1)Cc1cc2cc(OCC)ccc2[nH]c1=O	96*	13	23	3	12	-10
COc1cc(-c2nnc(SCc3cc(=O)oc4cc(O)c(O)cc34)o2)cc(OC)c1OC	-14	45*	-22	104*	5	5
Cc1cccc(NC(=O)c2ccc(C3SCC(=O)N3CCc3ccccc3)cc2)c1 (configuration not stated)	96*	25	-3	-4	-3	0
O=S(=O)(CCN1CCOCC1)c1ccc(Oc2ccc(S(=O)(=O)CCN3CCOCC3)cc2)cc1	·	17	-8	10	9	-6
CC1CCN(S(=O)(=O)c2cccc(C(=O)N3CCN(c4ccc(F)cc4)CC3)c2)CC1	·	1	24	7	10	-16
COc1ccc(CCN(C(=O)C(F)(F)F)C(C(=O)NC2CCCCC2)c2ccc(C)s2)cc1OC (configuration not stated)	46	28	28	21	-2	-22
Cc1c(-c2nc(N)nc(Nc3ccc(F)cc3)n2)oc2ccccc12	8	25	62*	1	20	1
Cc1cccc2cc(C(c3nnnn3CC3CCCO3)N3CCc4ccccc4C3)c(=O)[nH]c12 (configuration not stated)	27	9	·	·	1	·
Cc1nc2ccccn2c1C(=O)/C=C/c1cccc([N+](=O)[O-])c1	98*	11	10	21	22	-11
CCN(CC(O)COCc1ccc(Cl)cc1)C1CCCCC1 (configuration not stated)	68*	22	18	-18	29	16
